Key:
A549 = test: Cytotoxicity against human A549 cells; format: functional, cell-based
[1] = Cytotoxicity against human H1299 cells; format: functional, cell-based; details: NCI-H1299
[2] = Displacement of [3H]-ditolyl guanidine from sigma 2 receptor in rat liver membranes after 1 hr by liquid scintillation counting; format: cell membranes, Membrane
MCF7 = test: Cytotoxicity against human MCF7 cells; format: functional, cell-based
HCT-15 = test: Cytotoxicity against human HCT15 cells; format: functional, cell-based
SF-268 = test: Cytotoxicity against human SF268 cells; format: functional, cell-based
SK-OV-3 = test: Cytotoxicity against human SKOV3 cells; format: functional, cell-based
MDA-MB-231 = test: Cytotoxicity against human MDA-MB-231 cells; format: functional, cell-based
NCI-H460 = test: Cytotoxicity against human NCI-H460 cells; format: functional, cell-based
[3] = target: Sigma non-opioid intracellular receptor 1 (Cavia porcellus, UniProt Q60492); test: Displacement of (+)-[3H]pentazocine from sigma 1 receptor in guinea pig liver homogenates after 1 hr by liquid scintillation counting; format: tissue-based
Summary of the method: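 Microsomal membranes (17,000 g then 100,000 g pellets) from guinea pig liver, 25 µg/well, with 10 nM (+)-[3H]pentazocine and serial competitor concentrations for 1 h at 30°C. Filtered on 0.5% PEI-treated GF/B filters; bound label counted by liquid scintillation. Nonlinear regression, single-site fit; Ki by Cheng-Prusoff.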

DU-145 = test: Cytotoxicity against human DU145 cells; format: functional, cell-based
MCF-10A = test: Cytotoxicity against human MCF10A cells; format: functional, cell-based
[4] = Selectivity ratio of Ki for sigma 2 receptor in rat liver membranes to Ki for sigma 1 receptor in guinea pig liver homogenates; format: cell membranes; details: Membrane
HT-29 = test: Cytotoxicity against human HT-29 cells; format: functional, cell-based

Chain of Sigma non-opioid intracellular receptor 1 (Q60492 whole entry): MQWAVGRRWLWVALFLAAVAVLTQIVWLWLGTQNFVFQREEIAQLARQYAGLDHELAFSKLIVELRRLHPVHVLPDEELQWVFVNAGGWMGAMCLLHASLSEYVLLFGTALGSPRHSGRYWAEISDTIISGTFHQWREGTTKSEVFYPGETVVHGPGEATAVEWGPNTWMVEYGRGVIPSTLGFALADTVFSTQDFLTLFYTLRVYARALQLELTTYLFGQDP

| SMILES | IC50 (A549) | IC50 [1] | Ki ([2]; read-out: Ki) | IC50 (MCF7) | IC50 (HCT-15) | IC50 (SF-268) | IC50 (SK-OV-3) | IC50 (MDA-MB-231) | IC50 (NCI-H460) | Ki ([3]; read-out: Ki) | IC50 (DU-145) | IC50 (MCF-10A) | Ratio Ki [4] | IC50 (HT-29) | Ki [3] | Ki [2] |
| --- | --- | --- | --- | --- | --- | --- | --- | --- | --- | --- | --- | --- | --- | --- | --- | --- |
| CCCCN(CCCC)CCCc1ccc(F)cc1 | > 100 µM | > 100 µM | 0.685 µM | > 100 µM | > 100 µM | > 100 µM | 56.2 µM | > 100 µM | > 100 µM | 0.0177 µM | > 100 µM | > 100 µM | 38.7 | > 100 µM |  |  |
| CCCNCCCc1ccc(F)cc1 |  |  | 0.23 µM |  |  |  |  |  |  | 0.091 µM |  |  | 2.53 |  |  |  |
| CCCNCCc1ccc([N+](=O)[O-])cc1 |  |  | 53.6 µM |  |  |  |  |  |  | 2.25 µM |  |  | 23.8 |  |  |  |
| CCCCN(CCCC)CCCc1ccc([N+](=O)[O-])cc1 | > 100 µM | > 100 µM | 0.404 µM | 22.4 µM | > 100 µM | > 100 µM | 27.9 µM | 57.1 µM | 40.5 µM | 0.0003 µM | 32.7 µM | > 100 µM | 1350 | > 100 µM |  |  |
| CCCN(CCCc1ccc([N+](=O)[O-])cc1)CCc1ccc(N)cc1 | > 100 µM | > 100 µM | 0.0836 µM | 88.1 µM | > 100 µM | > 100 µM | > 100 µM | > 100 µM | > 100 µM | 0.006 µM | > 100 µM | > 100 µM | 13.9 | > 100 µM |  |  |
| CCCN(Cc1cccc([N+](=O)[O-])c1)C(=O)CCc1ccc(F)cc1 |  |  | 236 µM |  |  |  |  |  |  |  |  |  |  |  | Not Active |  |
| CCCN(CCCc1ccc(F)cc1)CCc1ccc(N)cc1 | > 100 µM | > 100 µM | 0.12 µM | 41.3 µM | > 100 µM | > 100 µM | 20.2 µM | 68.1 µM | 44.8 µM | 2.59 µM | > 100 µM | > 100 µM | 0.046 | > 100 µM |  |  |
| CCCN(CCCc1ccc(F)cc1)Cc1ccc(N)cc1 | > 100 µM | > 100 µM | 2.15 µM | > 100 µM | > 100 µM | > 100 µM | > 100 µM | > 100 µM | > 100 µM | 0.164 µM | > 100 µM | > 100 µM | 13.1 | > 100 µM |  |  |
| CCCN(CCCc1ccc(F)cc1)Cc1ccc(N=[N+]=[N-])c(I)c1 |  |  |  |  |  |  |  |  |  | 89 µM |  |  | > 571 |  |  |  |
| CCCN(CCCc1ccc(F)cc1)CCc1ccc(N=[N+]=[N-])c(I)c1 | > 100 µM | 90.8 µM | 1.29 µM | 16.8 µM | 54.1 µM | 38.8 µM | > 100 µM | 21.6 µM | 40.3 µM | 7.24 µM | 13.1 µM | 88.6 µM | 0.178 | 36.4 µM |  |  |
| CCCCN(CCCC)C(=O)CCc1ccc(F)cc1 |  |  | 126 µM |  |  |  |  |  |  | 32.1 µM |  |  | 3.94 |  |  |  |
| CCCCCCCCN(CCCCCCCC)C(=O)CCc1ccc(F)cc1 |  |  |  |  |  |  |  |  |  | 53.6 µM |  |  |  |  |  | Not Active |
| CCCN(CCCc1ccc(F)cc1)Cc1ccc(N)c(I)c1 |  |  | 133 µM |  |  |  |  |  |  |  |  |  | 0.339 |  |  |  |
| CCCCCCCCN(CCCCCCCC)CCCc1ccc(F)cc1 |  |  | 1.65 µM |  |  |  |  |  |  | 0.665 µM |  |  | 2.49 |  |  |  |
